Assay results published in PubChem BioAssay AID2520 (Sanford-Burnham Center for Chemical Genomics, 2010).
The whole screen tested about 330,000 compounds, of which about 350 (0.11%) were called active. This is one part of a sample in which actives are shown more often than they occur.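 Rule for the calls: active = activation more than six SD over the plate average, tested at 20 µM; inactive = the rest.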

These compounds were tested against Apelin receptor (Homo sapiens) (UniProt P35414) (assay: agonists of human apelin receptor APJ, primary screen, CHO-K1 cells, PathHunter beta-arrestin, luminescence (AID 2520)). Conditions: at 20 µM, hits give high values, 0% DMSO wells, 100% apelin.
Apelin receptor (Homo sapiens), sequence (P35414 whole entry, looked up): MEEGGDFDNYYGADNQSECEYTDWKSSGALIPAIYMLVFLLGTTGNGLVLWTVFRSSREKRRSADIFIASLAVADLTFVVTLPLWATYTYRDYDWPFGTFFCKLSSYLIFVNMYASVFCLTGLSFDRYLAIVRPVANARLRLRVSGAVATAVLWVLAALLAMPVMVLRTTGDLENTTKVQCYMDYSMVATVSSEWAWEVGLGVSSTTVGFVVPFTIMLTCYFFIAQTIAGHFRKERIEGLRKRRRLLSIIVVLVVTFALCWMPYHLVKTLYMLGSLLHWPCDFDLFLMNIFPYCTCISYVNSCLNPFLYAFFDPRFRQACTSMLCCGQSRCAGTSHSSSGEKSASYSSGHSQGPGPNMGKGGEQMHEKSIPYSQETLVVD
Outline: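 Incubation: overnight seeding, 90 min compound at 25 °C, 1 h detection; test system: PathHunter CHO-K1 APJ (AGTRL-1) beta-arrestin reporter cells; amount: 1000 cells/well; doses: one dose, 20 µM compound, 1% DMSO; measured by: beta-gal luminescence; measure: agonist-driven arrestin binding to APJ; benchmarks: negative DMSO alone, positive Apelin-13 at 10 nM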
With `CCOC(=O)c1sc(=NC(=O)/C=C/c2cccs2)n(C)c1C` the activation was -1.39% (inactive). In the case of `CCN(CC)CCNc1nc(-c2ccc(OC(F)F)cc2)c(C)s1`, the activation is reported as -1.98% (inactive). In the case of `Cc1cc(NC(=O)Nc2ccccc2[N+](=O)[O-])no1`, the activation is reported as -0.224% (inactive). `Cc1ccc(O/C=C2\OC(=O)c3ccccc32)cc1` was tested, and the activation was -1.88% (inactive). With `Cc1ccc(S(=O)(=O)N(C)C)cc1NC(=O)/C=C/c1cccs1` the activation was 2.48% (inactive). `CCOc1ccc(CN2CCN(Cc3ccon3)CC2CCO)cc1` (stereo unspecified) was tested, and the activation was -0.588% (inactive). With `COc1ccc(C)cc1NC(=O)CSc1nnc2ccc(-c3ccccn3)nn12` the activation was 1.64% (inactive). `Cc1cc(C(=O)NCCc2ccc(Cl)cc2)c(C)o1` was tested, and the activation was 7.66% (inactive). With `O=C(N[C@@H](Cc1c[nH]c2ccccc12)C(=O)O)OCC1c2ccccc2-c2ccccc21` the activation was 7.88% (inactive). With `O=C(COc1ccc(Cl)cc1)NCCSc1ccccc1` the activation was -1.87% (inactive). With `COc1ccc(C)cc1NC(=O)c1cc(-c2ccccc2)nc2c1cnn2C(C)C` the activation was -4.65% (inactive). In the case of `COc1cc(C(=O)Nc2cc(C(F)(F)F)ccc2N2CCOCC2)ccc1O`, the activation is reported as -3.45% (inactive). For `Cc1nnc(SCC(=O)NC(=O)NC2CCCC2)n1N`, the activation was -4.56% (inactive). For `O=C1NC(c2ccccc2)=NC1(Nc1ccccn1)C(F)(F)F` (stereo unspecified), the activation was 1.8% (inactive). For `O=C(CCCn1c(=O)c2sccc2n(CC(=O)NCC2CCCO2)c1=O)NCc1ccco1` (stereo unspecified), the activation was -4.48% (inactive). For `CCn1c(SCC(=O)NC2CC2)nnc1-c1ccncc1`, the activation was -8.09% (inactive). `COC(=O)c1ccc(C)c(NC(=O)C2CC(=O)N(C3CCCC(C)C3C)C2)c1` (stereo unspecified) was tested, and the activation was -2.02% (inactive). For `CN(C)c1ccc(C(CC(=O)O)C(=O)O)cc1` (stereo unspecified), the activation was -1.37% (inactive). `O=C(NCCc1ccc(Cl)cc1)C1CCCN1C(=O)NCc1ccccc1` (stereo unspecified) was tested, and the activation was 0.456% (inactive). In the case of `O=S(=O)(/C=C/c1ccccc1)N1CCNCC1`, the activation is reported as -1.77% (inactive). For `CN(c1ccccc1)S(=O)(=O)c1ccc(Cl)c(C(=O)OCC(=O)N2CCOCC2)c1`, the activation was -4.02% (inactive). `O=Cc1c(NCCc2cccc(F)c2)c2ccccc2[nH]c1=O` was tested, and the activation was -3.46% (inactive). With `O=C(Nc1cccc([N+](=O)[O-])c1)N1CCc2ccccc2C1` the activation was -0.709% (inactive). `CCOC(CNC(=O)C(=O)NCC(c1ccco1)N1CCN(c2ccc(OC)cc2)CC1)OCC` (stereo unspecified) was tested, and the activation was -4.81% (inactive). In the case of `COc1cc(NC(=O)C2=C(C)OCCS2)c(Cl)cc1C(=O)NCCN1CCN(C)CC1`, the activation is reported as 18.9% (active). In the case of `O=C(NC1CCCC1)C(NS(=O)(=O)c1ccc(Br)s1)c1ccccc1` (stereo unspecified), the activation is reported as 1.83% (inactive).
